Measurements of several laboratories.
Compare with care: the assays were run in different laboratories.
Cell line: HepG2
Observed: cell growth or viability

Compound | technique | time | IC50
CN(C)c1cc(NC(=O)Cc2ccccn2)c(O)c2c1C[C@H]1C[C@H]3[C@H](N(C)C)C(O)=C(C(N)=O)C(=O)[C@@]3(O)C(O)=C1C2=O | ATP luminescence | 72 h | > 200 µg/mL
COc1cccc2c1C(=O)c1c(O)c3c(c(O)c1C2=O)C[C@@](O)(C(=O)CO)C[C@@H]3O[C@H]1C[C@H](N)[C@H](O)[C@H](C)O1 | MTT | 24 h | 4.5 µM
CN(C)c1cc(NC(=O)Cc2cncnc2)c(O)c2c1C[C@H]1C[C@H]3[C@H](N(C)C)C(O)=C(C(N)=O)C(=O)[C@@]3(O)C(O)=C1C2=O | ATP luminescence | 72 h | 84.8 µg/mL
Nc1n[nH]c2nc(-c3cccc(O)c3)cc(-c3cc4cc(Cl)ccc4nc3N3CCOCC3)c12 | MTT | 72 h | 0.0907 µM
CN(C)c1cc(NC(=O)Cc2ncccn2)c(O)c2c1C[C@H]1C[C@H]3[C@H](N(C)C)C(O)=C(C(N)=O)C(=O)[C@@]3(O)C(O)=C1C2=O | ATP luminescence | 72 h | 108 µg/mL
Cc1ccc(-c2cc(-c3c(Cl)cccc3Cl)c3c(=O)n(C)c(=O)n(C)c3n2)cc1 | MTT | 48 h | 7.49 µM
CN(C)c1cc(NC(=O)Cc2cccnn2)c(O)c2c1C[C@H]1C[C@H]3[C@H](N(C)C)C(O)=C(C(N)=O)C(=O)[C@@]3(O)C(O)=C1C2=O | ATP luminescence | 72 h | > 200 µg/mL
COc1ccc(-c2cc(-c3c(OC)cccc3OC)c3c(=O)[nH]c(=O)[nH]c3n2)cc1 | MTT | 48 h | 36.5 µM
CN(C)c1cc(NC(=O)Cc2cccnc2)c(O)c2c1C[C@H]1C[C@H]3[C@H](N(C)C)C(O)=C(C(N)=O)C(=O)[C@@]3(O)C(O)=C1C2=O | ATP luminescence | 72 h | > 200 µg/mL
O=C(Cc1csc(NC(=O)c2cc3ccccc3[nH]2)n1)NO | MTT | 24 h | 67.9 µM
C[C@H](CCC(=O)O)[C@H]1CC[C@H]2[C@@H]3CC[C@@H]4C[C@H](O)CC[C@]4(C)[C@H]3CC[C@]12C | MTT | 72 h | 52 µM
CN(C)c1cc(NC(=O)CNC(C)(C)C)c(O)c2c1C[C@H]1C[C@H]3[C@H](N(C)C)C(O)=C(C(N)=O)C(=O)[C@@]3(O)C(O)=C1C2=O | ATP luminescence | 72 h | > 200 µg/mL
COc1ccc(-c2cc(-c3cc(OC)ccc3OC)c3c(=O)n(C)c(=O)n(C)c3n2)cc1 | MTT | 48 h | 16.4 µM
COc1ccc2nc(N3CCOCC3)c(-c3cc(-c4cccc(O)c4)nc4[nH]nc(N)c34)cc2c1 | MTT | 72 h | 0.087 µM
Cc1ccc(-c2cc(-c3ccc(Cl)c(F)c3)c3c(=O)n(C)c(=O)n(C)c3n2)cc1 | MTT | 48 h | 38.8 µM
O=C(C=Cc1ccccc1)Nc1cc(-c2ccnc(N3CCC(O)CC3)c2)ccn1 | MTT | 72 h | 0.111 µM
COc1ccc2[nH]c(C(=O)Nc3nc(CC(=O)NO)cs3)cc2c1 | MTT | 24 h | 13.3 µM
COc1ccc(-c2cc(-c3cccc(Br)c3)c3c(=O)n(C)c(=O)n(C)c3n2)cc1 | MTT | 48 h | 12.4 µM
COc1ccc(C2CC(c3ccc(Nc4nnc(-c5ccc(Cl)cc5)c5ccccc45)cc3)=NN2)cc1 (centres unmarked) | MTT | 72 h | 0.19 µM
COc1ccc(-c2cc(-c3ccc(OC)cc3)c3c(=O)[nH]c(=O)[nH]c3n2)cc1 | MTT | 48 h | 9.62 µM
COc1cccc2c1C(=O)c1c(O)c3c(c(O)c1C2=O)C[C@@](O)(C(=O)CO)C[C@@H]3O[C@H]1C[C@H](N)[C@H](O)[C@H](C)O1 | MTT | 72 h | 0.355 µM
CN(C)c1cc(NC(=O)Cc2ccccc2)c(O)c2c1C[C@H]1C[C@H]3[C@H](N(C)C)C(O)=C(C(N)=O)C(=O)[C@@]3(O)C(O)=C1C2=O | ATP luminescence | 72 h | 63.7 µg/mL
Cc1ccc(-c2cc(-c3ccc(N(C)C)cc3)c3c(=O)n(C)c(=O)n(C)c3n2)cc1 | MTT | 48 h | 14.4 µM
